“And” between values parts separate entries of the source, which are not always exact repeats. Equal entries are not always repeated.
Tested on: Fibroblast
Experiment: Multiplex assay against human fibroblast
Format: toxicity, cell-based
How it was run: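 Compound was added to live cells that had been stained at seeding with Hoechst33342, BioTracker Green Microtubule Cytoskeleton Dye, MitoTracker Red and Annexin V Alexa Fluor 680, and imaging followed on a CQ1 microscope at 37°C and 5% CO2. CellPathfinder machine-learning gating divided cells into Hoechst high-intensity objects or normal cells, normal cells into healthy, pyknosed or fragmented nuclei, and pyknosed cells into mitotic or apoptotic. Tubulin, mitochondrial-mass and membrane-permeability phenotypes are per cents of healthy-nucleus cells.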

[1] = 12 h, 1 µM, compound concentration 1 uM
[2] = 12 h, 10 µM, compound concentration 10 uM
[3] = 24 h, 1 µM, compound concentration 1 uM
[4] = 24 h, 10 µM, compound concentration 10 uM
[5] = 48 h, 1 µM, compound concentration 1 uM
[6] = 48 h, 10 µM, compound concentration 10 uM

## CSc1ccccc1N1CCN(CCCCCC(=O)NC2CCCc3ccccc32)CC1.Cl (stereo unspecified)
[1]
  Population Apoptotic (%): 37% and 50%
  Population Fragmented Nuclei (%): 26% and 32%
  Population Healthy Nuclei (%): 49% and 41%
  Population Hoechst High Intensity Objects (%): 6% and 2%
  Population Membrane Permeable-Phenotype (%): 1% and 9%
  Population Mitochondria Different-Phenotype (%): 15% and 7%
  Population Mitotic Cells (%): 62% and 50%
  Population Normal (%): 93% and 97%
  Population Pyknosed Nuclei (%): 24% and 25%
  Population Tubulin-Different-Phenotype (%): 65% and 74%
  Total Cell Count: 126 and 135
[2]
  Population Apoptotic (%): 58% and 66%
  Population Fragmented Nuclei (%): 25% and 34%
  Population Healthy Nuclei (%): 57% and 50%
  Population Hoechst High Intensity Objects (%): 5%
  Population Membrane Permeable-Phenotype (%): 0%
  Population Mitochondria Different-Phenotype (%): 78% and 36%
  Population Mitotic Cells (%): 41% and 33%
  Population Normal (%): 94%
  Population Pyknosed Nuclei (%): 17% and 14%
  Population Tubulin-Different-Phenotype (%): 95% and 92%
  Total Cell Count: 220 and 242
[3]
  Population Apoptotic (%): 52% and 37%
  Population Fragmented Nuclei (%): 29% and 33%
  Population Healthy Nuclei (%): 52% and 43%
  Population Hoechst High Intensity Objects (%): 6% and 3%
  Population Membrane Permeable-Phenotype (%): 0% and 3%
  Population Mitochondria Different-Phenotype (%): 21% and 11%
  Population Mitotic Cells (%): 47% and 62%
  Population Normal (%): 93% and 96%
  Population Pyknosed Nuclei (%): 18% and 23%
  Population Tubulin-Different-Phenotype (%): 40% and 64%
  Total Cell Count: 133 and 130
[4]
  Population Apoptotic (%): 90% and 66%
  Population Fragmented Nuclei (%): 22% and 33%
  Population Healthy Nuclei (%): 66% and 56%
  Population Hoechst High Intensity Objects (%): 7% and 3%
  Population Membrane Permeable-Phenotype (%): 0%
  Population Mitochondria Different-Phenotype (%): 81% and 51%
  Population Normal (%): 92% and 96%
  Population Pyknosed Nuclei (%): 11% and 9%
  Population Tubulin-Different-Phenotype (%): 98% and 90%
  Total Cell Count: 211 and 258
[5]
  Population Apoptotic (%): 61% and 44%
  Population Fragmented Nuclei (%): 26% and 33%
  Population Healthy Nuclei (%): 56% and 45%
  Population Hoechst High Intensity Objects (%): 6% and 1%
  Population Membrane Permeable-Phenotype (%): 2% and 0%
  Population Mitochondria Different-Phenotype (%): 17% and 12%
  Population Mitotic Cells (%): 38% and 56%
  Population Normal (%): 93% and 98%
  Population Pyknosed Nuclei (%): 17% and 20%
  Population Tubulin-Different-Phenotype (%): 69% and 64%
  Total Cell Count: 132 and 124
[6]
  Population Apoptotic (%): 91% and 68%
  Population Fragmented Nuclei (%): 25% and 38%
  Population Healthy Nuclei (%): 61% and 53%
  Population Hoechst High Intensity Objects (%): 8% and 4%
  Population Membrane Permeable-Phenotype (%): 0% and 2%
  Population Mitochondria Different-Phenotype (%): 82% and 33%
  Population Normal (%): 91% and 95%
  Population Pyknosed Nuclei (%): 12% and 8%
  Population Tubulin-Different-Phenotype (%): 97% and 83%
  Total Cell Count: 195 and 281

## COCCCN1CCC(NC(=O)c2cc(Cl)c(N)c3c2OCC3)CC1 [PRUCALOPRIDE]
[1]
  Population Apoptotic (%): 33% and 48%
  Population Fragmented Nuclei (%): 20% and 31%
  Population Healthy Nuclei (%): 62% and 48%
  Population Hoechst High Intensity Objects (%): 3% and 4%
  Population Membrane Permeable-Phenotype (%): 0% and 5%
  Population Mitochondria Different-Phenotype (%): 3% and 8%
  Population Mitotic Cells (%): 66% and 52%
  Population Normal (%): 96% and 95%
  Population Pyknosed Nuclei (%): 16% and 20%
  Population Tubulin-Different-Phenotype (%): 30% and 51%
  Total Cell Count: 132 and 130
[2]
  Population Apoptotic (%): 30% and 35%
  Population Fragmented Nuclei (%): 12% and 28%
  Population Healthy Nuclei (%): 66% and 46%
  Population Hoechst High Intensity Objects (%): 0% and 11%
  Population Membrane Permeable-Phenotype (%): 1% and 7%
  Population Mitochondria Different-Phenotype (%): 7% and 3%
  Population Mitotic Cells (%): 70% and 64%
  Population Normal (%): 99% and 88%
  Population Pyknosed Nuclei (%): 20% and 25%
  Population Tubulin-Different-Phenotype (%): 31% and 55%
  Total Cell Count: 144 and 153
[3]
  Population Apoptotic (%): 48% and 72%
  Population Fragmented Nuclei (%): 20% and 36%
  Population Healthy Nuclei (%): 57% and 49%
  Population Hoechst High Intensity Objects (%): 2% and 7%
  Population Membrane Permeable-Phenotype (%): 0% and 7%
  Population Mitochondria Different-Phenotype (%): 3% and 4%
  Population Mitotic Cells (%): 51% and 27%
  Population Normal (%): 97% and 92%
  Population Pyknosed Nuclei (%): 21% and 14%
  Population Tubulin-Different-Phenotype (%): 25% and 50%
  Total Cell Count: 136 and 138
[4]
  Population Apoptotic (%): 63% and 30%
  Population Fragmented Nuclei (%): 10% and 24%
  Population Healthy Nuclei (%): 74% and 57%
  Population Hoechst High Intensity Objects (%): 6% and 5%
  Population Membrane Permeable-Phenotype (%): 1% and 11%
  Population Mitochondria Different-Phenotype (%): 6% and 3%
  Population Mitotic Cells (%): 36% and 69%
  Population Normal (%): 93% and 94%
  Population Pyknosed Nuclei (%): 15% and 18%
  Population Tubulin-Different-Phenotype (%): 30% and 56%
  Total Cell Count: 128 and 148
[5]
  Population Apoptotic (%): 50%
  Population Fragmented Nuclei (%): 25% and 36%
  Population Healthy Nuclei (%): 60% and 49%
  Population Hoechst High Intensity Objects (%): 4% and 2%
  Population Membrane Permeable-Phenotype (%): 2% and 3%
  Population Mitochondria Different-Phenotype (%): 3% and 6%
  Population Mitotic Cells (%): 50%
  Population Normal (%): 95% and 97%
  Population Pyknosed Nuclei (%): 14% and 13%
  Population Tubulin-Different-Phenotype (%): 38% and 53%
  Total Cell Count: 146 and 132
[6]
  Population Apoptotic (%): 64% and 62%
  Population Fragmented Nuclei (%): 22% and 34%
  Population Healthy Nuclei (%): 66% and 48%
  Population Hoechst High Intensity Objects (%): 2% and 6%
  Population Membrane Permeable-Phenotype (%): 1% and 7%
  Population Mitochondria Different-Phenotype (%): 6% and 7%
  Population Mitotic Cells (%): 35% and 37%
  Population Normal (%): 97% and 93%
  Population Pyknosed Nuclei (%): 10% and 17%
  Population Tubulin-Different-Phenotype (%): 38% and 57%
  Total Cell Count: 136 and 146

## C[C@@H]1CC(=O)Nc2cccc(-c3ccc4c(c3)c(-c3cnn(C)c3)nn4C)c2N1
[1]
  Population Apoptotic (%): 38%
  Population Fragmented Nuclei (%): 20% and 26%
  Population Healthy Nuclei (%): 63% and 47%
  Population Hoechst High Intensity Objects (%): 1% and 5%
  Population Membrane Permeable-Phenotype (%): 0% and 8%
  Population Mitochondria Different-Phenotype (%): 4% and 12%
  Population Mitotic Cells (%): 61%
  Population Normal (%): 98% and 94%
  Population Pyknosed Nuclei (%): 15% and 26%
  Population Tubulin-Different-Phenotype (%): 31% and 51%
  Total Cell Count: 115 and 105
[2]
  Population Apoptotic (%): 40% and 30%
  Population Fragmented Nuclei (%): 17% and 11%
  Population Healthy Nuclei (%): 65% and 58%
  Population Hoechst High Intensity Objects (%): 5% and 6%
  Population Membrane Permeable-Phenotype (%): 1% and 7%
  Population Mitotic Cells (%): 59% and 69%
  Population Normal (%): 94% and 93%
  Population Pyknosed Nuclei (%): 17% and 30%
  Population Tubulin-Different-Phenotype (%): 63% and 68%
  Total Cell Count: 161 and 126
[3]
  Population Apoptotic (%): 57% and 35%
  Population Fragmented Nuclei (%): 16% and 29%
  Population Healthy Nuclei (%): 67% and 50%
  Population Hoechst High Intensity Objects (%): 2% and 7%
  Population Membrane Permeable-Phenotype (%): 2% and 11%
  Population Mitochondria Different-Phenotype (%): 5% and 9%
  Population Mitotic Cells (%): 42% and 65%
  Population Normal (%): 97% and 92%
  Population Pyknosed Nuclei (%): 15% and 19%
  Population Tubulin-Different-Phenotype (%): 33% and 60%
  Total Cell Count: 122 and 112
[4]
  Population Apoptotic (%): 75% and 42%
  Population Fragmented Nuclei (%): 19% and 13%
  Population Healthy Nuclei (%): 69% and 57%
  Population Hoechst High Intensity Objects (%): 10% and 5%
  Population Membrane Permeable-Phenotype (%): 0% and 1%
  Population Mitotic Cells (%): 25% and 57%
  Population Normal (%): 89% and 94%
  Population Pyknosed Nuclei (%): 11% and 29%
  Population Tubulin-Different-Phenotype (%): 66% and 76%
  Total Cell Count: 158 and 119
[5]
  Population Apoptotic (%): 50% and 30%
  Population Fragmented Nuclei (%): 25% and 36%
  Population Healthy Nuclei (%): 60% and 50%
  Population Hoechst High Intensity Objects (%): 5% and 2%
  Population Mitochondria Different-Phenotype (%): 6% and 8%
  Population Mitotic Cells (%): 50% and 69%
  Population Normal (%): 94% and 97%
  Population Pyknosed Nuclei (%): 14% and 13%
  Population Tubulin-Different-Phenotype (%): 21% and 60%
  Total Cell Count: 114 and 102
[6]
  Population Apoptotic (%): 92% and 60%
  Population Fragmented Nuclei (%): 17%
  Population Healthy Nuclei (%): 73% and 62%
  Population Hoechst High Intensity Objects (%): 3% and 4%
  Population Membrane Permeable-Phenotype (%): 0% and 6%
  Population Normal (%): 96% and 95%
  Population Pyknosed Nuclei (%): 8% and 19%
  Population Tubulin-Different-Phenotype (%): 68% and 69%
  Total Cell Count: 162 and 122
